The text below walks through data of ChEMBL document CHEMBL3259616, “New Ianthelliformisamine derivatives as antibiotic enhancers against resistant Gram-negative bacteria” (J Med Chem, 2014).

Structures are written as SMILES. ≈ marks a conversion by molar mass, not a printed value. Calls of active or inactive are those of the source. The calls are words filed in the database; no cut-off is given here. A value given as a limit tells only on which side of the number the result lay.

The subject of experiment [1] is Pseudomonas aeruginosa PAO1. Description: Inhibition of multidrug resistance efflux pump in Pseudomonas aeruginosa PAO1 assessed as depolarization by spectrofluorometry. In outline: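 PAO1 grown 24 h at 37 °C in MH broth, washed twice in buffered 250 mM sucrose with 5 mM MgSO4. Loaded with 3 μM 3,3-diethylthiodicarbocyanine iodide for 1 h at 37 °C, then derivative added at various concentrations. Fluorescence read at 0–21 min intervals. Maximum taken as 3 μM dye alone in buffer.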

For experiment [2], the system named is Pseudomonas aeruginosa PAO1. Description: Inhibition of multidrug resistance efflux pump in Pseudomonas aeruginosa PAO1 assessed as dose required to restore 2 ug/ml doxycycline-induced inhibition of visible growth after 18 hrs by standard broth dilution method. The gist of the method: (§1)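 Broth microdilution in MH broth, inoculum 10^5 CFU in 200 μL, 2-fold serial dilutions of derivative with fixed antibiotic (2 μg/mL). Lowest derivative concentration giving complete inhibition of visible growth after 18 h at 37 °C recorded. Antibiotics dissolved in DMSO. Independently repeated at least three times.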
On the technique in general: In broth dilution the organism is exposed to a series of concentrations in liquid medium.

Experiment [3] is described as follows: Cytotoxicity against CHOK1 cells assessed as decrease in cell viability after 24 hrs by WST-1 assay. The class given is cell-based. The following applies: Cricetulus griseus, CHO-K1, 24 h. The gist of the method:
(§2)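 CHO-K1 (McCoy's 5A) and human fibroblasts (DMEM), both with 10% bovine calf serum, 2 mM glutamine, penicillin/streptomycin, 37 °C, 5% CO2. Seeded, left overnight, then exposed to various compound concentrations in triplicate for 24 h at 37 °C. Washed three times in PBS, 30 min in PBS with 10% WST-1, A450. Viability as % of medium-only control; IC50 by nonlinear regression.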
(In general: Formazan colour is commonly taken as a measure of viable cells.)

Experiment [4] concerns Pseudomonas aeruginosa. Briefly: Disruption of outermembrane in Pseudomonas aeruginosa PAO1 assessed as ATP efflux at 2 to 200 uM by bioluminescence method. The class given is functional, organism-based. In outline: (§3)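 After 5 min an aliquot was vortexed, luciferin–luciferase added and luminescence read for 5 s. ATP quantified with an internal standard; maximal release set with 0.02% […].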

The next experiment concerns Staphylococcus aureus. Briefly: Antibacterial activity against Staphylococcus aureus DSM799 assessed as inhibition of visible growth after 18 hrs incubation by standard broth dilution method. In kind it is functional. The following applies: DSM799, 18 h. In outline:
(§4)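 Broth microdilution per CA-SFM: inoculum 10^5 CFU in 200 μL Mueller–Hinton broth with 2-fold serial dilutions of compound; MIC = lowest concentration with no visible growth after 18 h at 37 °C. Independently repeated at least three times. Strains kept at −80 °C in 15% glycerol and grown routinely in MH broth at 37 °C.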

For experiment [5], the system named is Klebsiella aerogenes. Description: Inhibition of multidrug resistance efflux pump in Enterobacter aerogenes EA289 assessed as dose required to restore 2 ug/ml doxycycline-induced inhibition of visible growth after 18 hrs by standard broth dilution method. The gist of the method: as §1
For experiment [6], the system named is Pseudomonas aeruginosa PAO1. Briefly: Inhibition of multidrug resistance efflux pump in Pseudomonas aeruginosa PAO1 assessed as dose required to restore 2 ug/ml chloramphenicol-induced inhibition of visible growth after 18 hrs by standard broth dilution method. The gist of the method:
as §1

Experiment [7] has as its system Pseudomonas aeruginosa. Description: Antibacterial activity against Pseudomonas aeruginosa PAO1 assessed as inhibition of visible growth after 18 hrs incubation by standard broth dilution method. The class given is functional. The following applies: PAO1, 18 h. The gist of the method: as §4
Experiment [8] deals with Pseudomonas aeruginosa. Briefly: Disruption of outermembrane in Pseudomonas aeruginosa PAO1 assessed as ATP efflux at 2 mM by bioluminescence method. In kind it is functional. The gist of the method: as §3
For experiment [9], the system named is Pseudomonas aeruginosa PAO1. Briefly: Inhibition of multidrug resistance efflux pump in Pseudomonas aeruginosa PAO1 assessed as dose required to restore 2 ug/ml cefepime-induced inhibition of visible growth after 18 hrs by standard broth dilution method. In outline:
as §1

The subject of experiment [10] is Pseudomonas aeruginosa. Briefly: Disruption of outermembrane in Pseudomonas aeruginosa PAO1 assessed as ATP efflux at 2 to 200 uM by bioluminescence method in presence of 2 to 50 ug/ml doxycycline. In kind it is functional, organism-based. The gist of the method:
as §3

The subject of experiment [11] is Klebsiella pneumoniae. Briefly: Inhibition of multidrug resistance efflux pump in Klebsiella pneumoniae KPC2 ST258 assessed as dose required to restore 2 ug/ml doxycycline-induced inhibition of visible growth after 18 hrs by standard broth dilution method. In outline: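 Broth microdilution in Mueller-Hinton broth, CA-SFM recommendations. Inoculum 10^5 CFU in 200 μL containing 2-fold serial dilutions of derivative plus doxycycline at 2 μg/mL, 37 °C for 18 h. Antibiotics dissolved in DMSO, up to 5% v/v. Repeated independently at least three times.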

Experiment [12] relates to Pseudomonas aeruginosa. Description: Disruption of outermembrane in Pseudomonas aeruginosa PAO1 assessed as rate of nitrocefin hydrolysis at 500 uM spectrophotometrically. The class given is functional, organism-based. In outline: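 PAO1 grown in MH broth at 37 °C to OD600 0.5; then room temperature. Cells centrifuged and washed once in 20 mM potassium phosphate pH 7.2 with 1 mM MgCl2, then exposed to compound. Nitrocefin added to final 50 μg/mL as periplasmic β-lactamase substrate; hydrolysis followed as rising absorbance at 490 nm against untreated control.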

Experiment [13] in a line: Cytotoxicity against human fibroblasts assessed as decrease in cell viability after 24 hrs by WST-1 assay. The settings on record: Fibroblast. The class given is cell-based. In outline: as §2
For experiment [14], the system named is Klebsiella aerogenes. Briefly: Antibacterial activity against Enterobacter aerogenes EA289 assessed as inhibition of visible growth after 18 hrs incubation by standard broth dilution method. The class given is functional. The settings on record: EA289, 18 h. In outline: as §4
The test system of experiment [15] is Klebsiella pneumoniae. Briefly: Antibacterial activity against Klebsiella pneumoniae KPC2 ST258 assessed as inhibition of visible growth after 18 hrs incubation by standard broth dilution method. The class given is functional. The settings on record: KPC2, 18 h. In outline: as §4

For `COc1c(Br)cc(/C=C/C(=O)NCCCN(CCCN)CCCN)cc1Br`, the inhibition result in experiment [1] and in experiment [2] was “Dose-dependent effect” in each case. Besides, the Activity was 3.12 µM in [2]; 6.25 µM in the experiment on Klebsiella aerogenes [5]; 100 µM in experiment [6]; less than 16% with Pseudomonas aeruginosa [8]; 0.4 µM in [9]; 3.12 µM in the experiment with Klebsiella pneumoniae [11]. The IC50 in experiment [3] was determined as 846 µM; in [13], 345 µM. The inhibition result in the experiment on Pseudomonas aeruginosa [4], with Pseudomonas aeruginosa [10] and in the experiment with Pseudomonas aeruginosa [12] was “inactive” throughout. The minimal inhibitory concentration (MIC) in the experiment with Staphylococcus aureus was 50 µM (≈ 25.3 µg/mL); with Pseudomonas aeruginosa [7], 100 µM (≈ 50.6 µg/mL); in the experiment with Klebsiella aerogenes [14] it was greater than 200 µM; in the experiment on Klebsiella pneumoniae [15], greater than 200 µM.

Broadly, the IC50 is the point on the concentration scale where inhibition reaches its midpoint. As a reminder, the MIC is the lowest concentration that inhibits growth of the organism.
